# Where “and” joins values, the source holds several entries; their conditions need not be identical. Equal values may be shown once.
# Experiments:
# Format in all cases: functional
# [1] = test system: Staphylococcus aureus; assay: Antimicrobial activity against Staphylococcus aureus […] after 16 to 18 hrs by serial dilution method
# Outline: (§1)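 Tube broth dilution: serial drug dilutions in Mueller Hinton broth, pH adjusted to 5.0 with phosphate buffer. A standardized bacterial suspension was inoculated and incubated 16-18 h at 37 °C. MIC was read as the lowest drug concentration with no visible growth. Ciprofloxacin served as the reference.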
# [2] = test system: Escherichia coli; assay: Antimicrobial activity against Escherichia coli […] after 16 to 18 hrs by serial dilution method; outline: as §1
# [3] = test system: Pseudomonas aeruginosa; assay: Antimicrobial activity against Pseudomonas aeruginosa ATTC 27853 after 16 to 18 hrs by serial dilution method; outline: as §1
# [4] = test system: Klebsiella pneumoniae; assay: Antimicrobial activity against Klebsiella pneumoniae after 16 to 18 hrs by serial dilution method; outline: as §1
# [5] = test system: Staphylococcus aureus; assay: Antimicrobial activity against Staphylococcus aureus […] at MIC after 3 to 4 days by disc diffusion method
# [6] = test system: Escherichia coli; assay: Antimicrobial activity against Escherichia coli […] at MIC after 3 to 4 days by disc diffusion method
# [7] = test system: Pseudomonas aeruginosa; assay: Antimicrobial activity against Pseudomonas aeruginosa ATTC 27853 at MIC after 3 to 4 days by disc diffusion method
# [8] = test system: Klebsiella pneumoniae; assay: Antimicrobial activity against Klebsiella pneumoniae at MIC after 3 to 4 days by disc diffusion method
# [9] = test system: Mycobacterium tuberculosis; assay: Antitubercular activity against Mycobacterium tuberculosis H37Rv after 24 hrs by broth microdilution method
# Outline: (§2)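 M. tuberculosis H37Rv grown in Middlebrook 7H9 with 10% OADC, diluted to McFarland 1, 50 µl added to 150 µl fresh medium. Compounds from 2 mg/mL DMF stocks tested at 1, 10 and 100 µg/mL; DMF-only controls. 7 days at 37 °C, then 0.01% resazurin added with 24 h further incubation. MIC = lowest concentration preventing blue-to-pink change.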
# [10] = test system: Mycobacterium tuberculosis; assay: Antitubercular activity against Mycobacterium tuberculosis H37Rv at MIC after 24 hrs by broth microdilution method; outline: as §2
SMILES,MIC [1] [µg/mL],MIC [2] [µg/mL],MIC [3] [µg/mL],MIC [4] [µg/mL],diameter of the inhibition zone (DIZ) [5],diameter of the inhibition zone (DIZ) [6],diameter of the inhibition zone (DIZ) [7],diameter of the inhibition zone (DIZ) [8],MIC [9] [µg/mL],inhibition (INH) [10] [%]
CSc1ccc(NC(=O)Nc2c(-c3cccc(F)c3)nc3ccccc3c2O)cc1,50,6.25,50,50,<10 mm,22 mm,<10 mm,<10 mm,> 100,0
O=C(Nc1ccc(F)cc1)Nc1c(-c2ccc(F)cc2)nc2ccccc2c1O,6.25,6.25,6.25,6.25,18 mm,24 mm,17 mm,16 mm,10,95
COc1ccccc1NC(=O)Nc1c(-c2cccc(F)c2)nc2ccccc2c1O,6.25,6.25,6.25,6.25,19 mm,22 mm,18 mm,19 mm,1,99
CCCCCNC(=O)Nc1c(-c2ccc(F)cc2)nc2ccccc2c1O,50,6.25,50,50,<10 mm,20 mm,<10 mm,<10 mm,> 100,0
CSc1ccc(Nc2nc3c(-c4cccc(F)c4)nc4ccccc4c3o2)cc1,6.25,6.25,6.25,6.25,20 mm,23 mm,20 mm,22 mm,10,95
CCCCCNc1nc2c(-c3cccc(F)c3)nc3ccccc3c2o1,12.5,6.25,12.5,12.5,11 mm,24 mm,14 mm,12 mm,10,95
CO[C@H]1/C=C/O[C@@]2(C)Oc3c(C)c(O)c4c(O)c(c(/C=N/N5CCN(C)CC5)c(O)c4c3C2=O)NC(=O)/C(C)=C\C=C\[C@H](C)[C@H](O)[C@@H](C)[C@@H](O)[C@@H](C)[C@H](OC(C)=O)[C@@H]1C [RIFAMPIN],,,,,,,,,0.5,99
O=C(Nc1ccccc1)Nc1c(-c2cccc(F)c2)nc2ccccc2c1O,6.25,6.25,6.25,6.25,17 mm,20 mm,18 mm,20 mm,10,95
CCCCCNC(=O)Nc1c(-c2cccc(F)c2)nc2ccccc2c1O,12.5,6.25,12.5,12.5,12 mm,22 mm,11 mm,12 mm,> 100,0
N#Cc1cccc(Nc2nc3c(-c4cccc(F)c4)nc4ccccc4c3o2)c1,12.5,12.5,12.5,12.5,11 mm,16 mm,14 mm,12 mm,> 100,0
Cc1cc(C)cc(Nc2nc3c(-c4ccc(F)cc4)nc4ccccc4c3o2)c1,12.5,6.25,12.5,12.5,11 mm,24 mm,14 mm,12 mm,10,95
Fc1ccc(-c2nc3ccccc3c3oc(Nc4cccc(Cl)c4)nc23)cc1,6.25,6.25,6.25,6.25,22 mm,26 mm,24 mm,21 mm,1,99
O=C(NCCc1ccccc1)Nc1c(-c2cccc(F)c2)nc2ccccc2c1O,50,50,50,50,<10 mm,<10 mm,<10 mm,<10 mm,> 100,0
Fc1ccc(-c2nc3ccccc3c3oc(NCc4ccccc4)nc23)cc1,6.25,6.25,6.25,6.25,21 mm,24 mm,24 mm,19 mm,10,95
Cc1cc(C)cc(NC(=O)Nc2c(-c3ccc(F)cc3)nc3ccccc3c2O)c1,50,50,50,50,<10 mm,<10 mm,<10 mm,<10 mm,> 100,0
O=C(NCc1ccccc1)Nc1c(-c2ccc(F)cc2)nc2ccccc2c1O,6.25,50,50,50,16 mm,<10 mm,<10 mm,<10 mm,10,95
O=C(NCc1ccccc1)Nc1c(-c2cccc(F)c2)nc2ccccc2c1O,6.25,6.25,6.25,6.25,18 mm,21 mm,20 mm,18 mm,10,95
Fc1cccc(-c2nc3ccccc3c3oc(Nc4ccccc4)nc23)c1,6.25,6.25,6.25,6.25,20 mm,26 mm,22 mm,20 mm,10,95
O=C(O)c1cn(C2CC2)c2cc(N3CCNCC3)c(F)cc2c1=O [CIPROFLOXACIN],,,,6.25,26 mm and 24 mm,28 mm and 29 mm,31 mm and 25 mm,25 mm and 22 mm,,
NNC(=O)c1ccncc1 [ISONIAZID],,,,,,,,,1.5,95
